ChEMBL document CHEMBL4613248, “Twelfth-Position Deuteration of Nevirapine Reduces 12-Hydroxy-Nevirapine Formation and Nevirapine-Induced Hepatocyte Death” (J Med Chem, 2020)

Experiments:
Cytochrome P450 2A6 = biological target: T1, Cytochrome P450 2A6 (Homo sapiens, UniProt P11509); test: Drug metabolism assessed as human CYP2A6-mediated formation of 12-OHNVP at 10 uM pre-incubated for 30 mins followed by addition of NADPH regenerating reagents by uHPLC-MS analysis; type: ADME; conditions: recombinant enzyme
T1 sequence (P11509 whole entry): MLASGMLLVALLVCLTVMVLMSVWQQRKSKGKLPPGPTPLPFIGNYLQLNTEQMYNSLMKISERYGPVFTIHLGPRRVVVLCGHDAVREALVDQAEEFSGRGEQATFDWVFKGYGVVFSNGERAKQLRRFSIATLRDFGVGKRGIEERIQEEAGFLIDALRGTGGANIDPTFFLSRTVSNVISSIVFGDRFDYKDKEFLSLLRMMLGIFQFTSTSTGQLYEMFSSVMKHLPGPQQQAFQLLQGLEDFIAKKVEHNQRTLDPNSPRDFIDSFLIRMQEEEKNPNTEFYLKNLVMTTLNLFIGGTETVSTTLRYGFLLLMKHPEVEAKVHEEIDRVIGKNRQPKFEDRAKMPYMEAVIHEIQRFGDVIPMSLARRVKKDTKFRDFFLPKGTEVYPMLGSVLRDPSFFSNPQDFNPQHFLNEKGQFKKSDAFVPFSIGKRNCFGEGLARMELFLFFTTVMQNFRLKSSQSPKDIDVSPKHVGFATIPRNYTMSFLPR
How it was run: (§1)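 Insect-cell microsomes with single cDNA-expressed human P450 (100 nM) in 0.1 M potassium phosphate; 10 μM substrate prewarmed 5 min at 37 °C with NADPH-regenerating system, reaction started by adding microsomes; 30 min at 37 °C, 0.1% DMSO. Stopped, dried, reconstituted in methanol; triple-quadrupole SRM (12-OH 283.1→223.0, 2-OH 283.1→160.9, 3-OH 283.1→241.9), peak height; three replicates, mean ± SD.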

Cytochrome P450 3A5 = Cytochrome P450 3A5 (Homo sapiens, UniProt P20815); test: Drug metabolism assessed as human CYP3A5-mediated formation of 12-OHNVP at 10 uM pre-incubated for 30 mins followed by addition of NADPH regenerating reagents by uHPLC-MS analysis; type: ADME; conditions: recombinant enzyme; how it was run: as §1
Hepatocyte [1] = test: Induction of change in PTP4A1 protein expression in human primary hepatocytes at 10 uM incubated for 48 hrs by relative-quantitation label-free proteomics analysis relative to NVP; type: cell-based
How it was run: (§2)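 Cryoplateable pooled human hepatocytes (10 mixed-sex donors per pool; three pools), adhered overnight, then given fresh medium containing compound (10 μM), NVP (10 μM) or vehicle (0.1% DMSO) for 48 h. Lysate reduced (DTT) and alkylated (iodoacetamide), acetone-precipitated and digested with trypsin. Label-free Top10 nanoLC-MS with precursor ion area quantitation; unpaired t test P values, Cohen's d effect size.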

Cytochrome P450 1A1 = biological target: T2, Cytochrome P450 1A1 (Homo sapiens, UniProt P04798); test: Drug metabolism assessed as human CYP1A1-mediated formation of 12-OHNVP at 10 uM pre-incubated for 30 mins followed by addition of NADPH regenerating reagents by uHPLC-MS analysis; type: ADME; conditions: recombinant enzyme; how it was run: as §1
T2 sequence (P04798 whole entry): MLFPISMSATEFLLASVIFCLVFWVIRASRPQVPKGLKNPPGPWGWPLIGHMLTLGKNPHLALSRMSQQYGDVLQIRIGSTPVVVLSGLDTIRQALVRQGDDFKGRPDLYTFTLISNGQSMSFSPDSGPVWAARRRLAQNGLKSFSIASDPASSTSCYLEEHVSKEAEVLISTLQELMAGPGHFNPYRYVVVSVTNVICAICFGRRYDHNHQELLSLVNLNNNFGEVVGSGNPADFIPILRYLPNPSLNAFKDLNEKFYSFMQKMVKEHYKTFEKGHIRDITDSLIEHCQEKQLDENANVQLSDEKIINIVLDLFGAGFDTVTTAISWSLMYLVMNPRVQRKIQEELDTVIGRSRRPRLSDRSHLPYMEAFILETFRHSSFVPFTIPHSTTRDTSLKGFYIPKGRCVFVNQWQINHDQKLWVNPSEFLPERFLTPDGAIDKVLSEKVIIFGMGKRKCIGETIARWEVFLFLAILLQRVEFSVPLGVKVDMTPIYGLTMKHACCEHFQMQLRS

Cytochrome P450 = test: Drug metabolism in human liver microsomes assessed as Cytochrome P450-mediated formation of 2-OHNVP formation at 5 to 400 uM in presence of NADPH regenerating reagents by uHPLC-MS/MS analysis; type: ADME
How it was run: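 Pooled human liver microsomes (2.5 mg/mL) with NADPH-regenerating system, substrate 5–400 μM, 30 min at 37 °C, 0.1% DMSO (0.2% at 400 μM); 2- and 3-OH metabolites by uHPLC-MS/MS Orbitrap; three replicates, mean ± SD.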

Hepatocyte [2] = test: Induction of change in MTX2 protein expression in human primary hepatocytes at 10 uM incubated for 48 hrs by relative-quantitation label-free proteomics analysis relative to NVP; type: cell-based; how it was run: as §2
Hepatocyte [3] = test: Induction of change in PLEKHA6 protein expression in human primary hepatocytes at 10 uM incubated for 48 hrs by relative-quantitation label-free proteomics analysis relative to NVP; type: cell-based; how it was run: as §2
Cytochrome P450 3A4 = Cytochrome P450 3A4 (Homo sapiens, UniProt P08684); test: Drug metabolism assessed as human CYP3A4-mediated formation of 12-OHNVP at 10 uM pre-incubated for 30 mins followed by addition of NADPH regenerating reagents by uHPLC-MS analysis; type: ADME; conditions: recombinant enzyme; how it was run: as §1
Hepatocyte [4] = test: Induction of change in Slc9a3r1 protein expression in C57BL/6J mouse primary hepatocytes at 400 uM incubated for 8 hrs by relative-quantitation label-free proteomics analysis relative to NVP; type: cell-based
How it was run: as §2, with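 “Fresh primary” for “Cryoplateable pooled human”, “from male C57BL/6J mice aged 8–13 weeks,” for “(10 mixed-sex donors per pool; three pools),”, “(400” for “(10”, “(0.2%” for “(0.1%”, “8” for “48”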

Hepatocyte [5] = test: Induction of change in CCAR2 protein expression in human primary hepatocytes at 10 uM incubated for 48 hrs by relative-quantitation label-free proteomics analysis relative to NVP; type: cell-based; how it was run: as §2
Hepatocyte [6] = test: Induction of change in Igfbp1 protein expression in C57BL/6J mouse primary hepatocytes at 400 uM incubated for 8 hrs by relative-quantitation label-free proteomics analysis relative to NVP; type: cell-based
How it was run: as §2, with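 “Fresh primary” for “Cryoplateable pooled human”, “from male C57BL/6J mice aged 8–13 weeks,” for “(10 mixed-sex donors per pool; three pools),”, “(400” for “(10”, “(0.2%” for “(0.1%”, “8” for “48”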

Cytochrome P450 2D6 = Cytochrome P450 2D6 (Homo sapiens, UniProt P10635); test: Drug metabolism assessed as human CYP2D6-mediated formation of 12-OHNVP at 10 uM pre-incubated for 30 mins followed by addition of NADPH regenerating reagents by uHPLC-MS analysis; type: ADME; conditions: recombinant enzyme; how it was run: as §1
Hepatocyte [7] = test: Induction of change in CYB5A protein expression in human primary hepatocytes at 10 uM incubated for 48 hrs by relative-quantitation label-free proteomics analysis relative to NVP; type: cell-based; how it was run: as §2
Hepatocyte [8] = test: Induction of change in AKAP2 protein expression in human primary hepatocytes at 10 uM incubated for 48 hrs by relative-quantitation label-free proteomics analysis relative to NVP; type: cell-based; how it was run: as §2
Hepatocyte [9] = test: Induction of change in Sirt5 protein expression in C57BL/6J mouse primary hepatocytes at 400 uM incubated for 8 hrs by relative-quantitation label-free proteomics analysis relative to NVP; type: cell-based
How it was run: as §2, with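 “Fresh primary” for “Cryoplateable pooled human”, “from male C57BL/6J mice aged 8–13 weeks,” for “(10 mixed-sex donors per pool; three pools),”, “(400” for “(10”, “(0.2%” for “(0.1%”, “8” for “48”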

Cytochrome P450 3A4, sequence (P08684 whole entry): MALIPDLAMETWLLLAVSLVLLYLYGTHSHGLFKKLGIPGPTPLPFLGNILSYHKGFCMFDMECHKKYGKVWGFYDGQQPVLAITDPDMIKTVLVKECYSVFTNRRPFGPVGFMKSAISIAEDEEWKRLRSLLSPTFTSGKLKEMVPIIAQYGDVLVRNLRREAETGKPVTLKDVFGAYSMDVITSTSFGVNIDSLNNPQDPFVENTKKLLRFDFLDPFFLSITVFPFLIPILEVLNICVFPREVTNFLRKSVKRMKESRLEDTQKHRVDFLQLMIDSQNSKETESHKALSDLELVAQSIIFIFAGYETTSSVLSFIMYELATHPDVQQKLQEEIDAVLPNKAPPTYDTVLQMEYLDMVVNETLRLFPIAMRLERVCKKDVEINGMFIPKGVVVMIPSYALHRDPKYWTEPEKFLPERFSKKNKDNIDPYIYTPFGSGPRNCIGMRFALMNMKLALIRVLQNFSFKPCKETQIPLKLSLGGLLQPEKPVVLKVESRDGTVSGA
Cytochrome P450 2D6, sequence (P10635 whole entry): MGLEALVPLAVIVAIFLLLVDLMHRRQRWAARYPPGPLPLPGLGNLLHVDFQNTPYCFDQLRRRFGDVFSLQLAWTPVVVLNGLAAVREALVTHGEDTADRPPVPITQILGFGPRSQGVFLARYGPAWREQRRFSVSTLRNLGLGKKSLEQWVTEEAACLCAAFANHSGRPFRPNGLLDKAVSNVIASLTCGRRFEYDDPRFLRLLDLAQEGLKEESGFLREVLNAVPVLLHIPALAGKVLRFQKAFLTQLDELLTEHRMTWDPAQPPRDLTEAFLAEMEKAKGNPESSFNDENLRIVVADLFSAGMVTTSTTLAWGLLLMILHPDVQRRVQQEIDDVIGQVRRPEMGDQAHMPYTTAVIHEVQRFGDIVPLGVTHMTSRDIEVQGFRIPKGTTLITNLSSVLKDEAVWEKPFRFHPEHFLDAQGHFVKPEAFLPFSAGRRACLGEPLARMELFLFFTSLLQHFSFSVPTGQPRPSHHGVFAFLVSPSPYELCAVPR
Cytochrome P450 3A5, sequence (P20815 whole entry): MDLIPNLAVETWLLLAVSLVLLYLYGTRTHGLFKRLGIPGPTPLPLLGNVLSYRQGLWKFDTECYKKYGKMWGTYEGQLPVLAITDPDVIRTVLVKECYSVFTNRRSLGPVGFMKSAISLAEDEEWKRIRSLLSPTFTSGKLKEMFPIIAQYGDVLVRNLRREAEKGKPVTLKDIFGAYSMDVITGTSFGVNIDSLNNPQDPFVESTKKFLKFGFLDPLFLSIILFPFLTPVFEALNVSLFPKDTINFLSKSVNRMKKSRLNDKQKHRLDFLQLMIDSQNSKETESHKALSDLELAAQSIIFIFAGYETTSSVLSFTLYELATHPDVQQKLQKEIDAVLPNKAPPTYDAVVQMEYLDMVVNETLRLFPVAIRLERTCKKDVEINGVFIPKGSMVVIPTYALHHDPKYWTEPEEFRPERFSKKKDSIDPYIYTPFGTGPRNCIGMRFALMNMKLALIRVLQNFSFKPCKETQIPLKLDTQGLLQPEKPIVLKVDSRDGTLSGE

SMILES: [2H]C([2H])([2H])c1ccnc2c1NC(=O)c1cccnc1N2C1CC1
- Drug metabolism (Cytochrome P450 2A6): Metabolite_Detected
- Drug metabolism (Cytochrome P450 3A5): Metabolite_Notdetected
- fold change (FC) (Hepatocyte [1]): -2.42
- Drug metabolism (Cytochrome P450 1A1): Metabolite_Detected
- Drug metabolism (Cytochrome P450): Metabolite_Detected
- fold change (FC) (Hepatocyte [2]): -1.67
- fold change (FC) (Hepatocyte [3]): 1.59
- Drug metabolism (Cytochrome P450 3A4): Metabolite_Detected
- fold change (FC) (Hepatocyte [4]): 2.5
- fold change (FC) (Hepatocyte [5]): -2.05
- fold change (FC) (Hepatocyte [6]): 4.7
- Drug metabolism (Cytochrome P450 2D6): Metabolite_Detected
- fold change (FC) (Hepatocyte [7]): -1.5
- fold change (FC) (Hepatocyte [8]): -2.67
- fold change (FC) (Hepatocyte [9]): 1.56
